According to ChEMBL document CHEMBL1649231, “In vitro activities of panduratin A against clinical Staphylococcus strains” (2009):

Assays:
Type in all cases: functional
Staphylococcus hominis [1] = test: Antimicrobial activity against methicillin-susceptible coagulase-negative Staphylococcus hominis assessed as susceptible isolates after 24 hrs by broth microdilution method
Staphylococcus hominis [2] = test: Bactericidal activity against methicillin-resistant coagulase-negative Staphylococcus hominis after 24 hrs by plate counting method; settings: for MBC: Staphylococcus hominis, 24 h
Mammaliicoccus sciuri [3] = test: Bactericidal activity against methicillin-resistant coagulase-negative Staphylococcus sciuri after 24 hrs by plate counting method; settings: for MBC: Mammaliicoccus sciuri, 24 h
Procedure, shortened: (§1)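 Clinical staphylococcal isolates from patient body fluids, blood, genital secretions, pus or sputum; species by conventional methods or Vitek. Twofold dilutions in Mueller-Hinton broth, inoculum 5 × 10^5 CFU/ml, 37°C aerobic 24 h (CLSI M7-A6 microdilution). About 100 μl from each well without visible growth spread on MHA; 37°C 24 h. MBC = lowest concentration giving no growth on agar.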

[4] = system: Staphylococcus haemolyticus; test: Bactericidal activity against methicillin-susceptible coagulase-negative Staphylococcus haemolyticus after 24 hrs by plate counting method; settings: for MBC: Staphylococcus haemolyticus, 24 h; procedure, shortened: as §1
[5] = system: Staphylococcus epidermidis; test: Antimicrobial activity against methicillin-susceptible coagulase-negative Staphylococcus epidermidis assessed as susceptible isolates after 24 hrs by broth microdilution method
Mammaliicoccus sciuri [6] = test: Antimicrobial activity against methicillin-resistant coagulase-negative Staphylococcus sciuri after 24 hrs by broth microdilution method
Procedure, shortened: (§2)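 Clinical isolates came from blood, body fluids, genital secretions, pus or sputum, identified conventionally or by Vitek. MICs were run by CLSI M7-A6 broth microdilution in Mueller-Hinton broth with 5 × 10^5 CFU/ml inoculum. Agents were twofold serially diluted, starting from 10% DMSO. Drug-free and uninoculated controls were included. Plates were incubated aerobically at 37°C for 24 h; MIC is the lowest concentration giving no visible growth.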

[7] = system: Staphylococcus haemolyticus; test: Antimicrobial activity against methicillin-resistant coagulase-negative Staphylococcus haemolyticus after 24 hrs by broth microdilution method; procedure, shortened: as §2
Staphylococcus hominis [8] = test: Antimicrobial activity against methicillin-resistant coagulase-negative Staphylococcus hominis assessed as susceptible isolates after 24 hrs by broth microdilution method
Staphylococcus simulans [9] = test: Bactericidal activity against methicillin-resistant coagulase-negative Staphylococcus simulans after 24 hrs by plate counting method; settings: for MBC: Staphylococcus simulans, 24 h; procedure, shortened: as §1
[10] = system: Staphylococcus epidermidis; test: Antimicrobial activity against methicillin-susceptible coagulase-negative Staphylococcus epidermidis after 24 hrs by broth microdilution method; procedure, shortened: as §2
Mammaliicoccus sciuri [11] = test: Bactericidal activity against methicillin-susceptible coagulase-negative Staphylococcus sciuri after 24 hrs by plate counting method; settings: for MBC: Mammaliicoccus sciuri, 24 h; procedure, shortened: as §1
Staphylococcus simulans [12] = test: Antimicrobial activity against methicillin-resistant coagulase-negative Staphylococcus simulans assessed as resistant isolates after 24 hrs by broth microdilution method
[13] = system: Staphylococcus haemolyticus; test: Bactericidal activity against methicillin-resistant coagulase-negative Staphylococcus haemolyticus after 24 hrs by plate counting method; settings: for MBC: Staphylococcus haemolyticus, 24 h
[14] = system: Staphylococcus haemolyticus; test: Antimicrobial activity against methicillin-resistant coagulase-negative Staphylococcus haemolyticus assessed as susceptible isolates after 24 hrs by broth microdilution method
[15] = system: Staphylococcus haemolyticus; test: Antimicrobial activity against methicillin-susceptible coagulase-negative Staphylococcus haemolyticus assessed as susceptible isolates after 24 hrs by broth microdilution method
Staphylococcus aureus [16] = test: Antimicrobial activity against methicillin-susceptible Staphylococcus aureus assessed as susceptible isolates after 24 hrs by broth microdilution method
Staphylococcus hominis [17] = test: Bactericidal activity against methicillin-susceptible coagulase-negative Staphylococcus hominis after 24 hrs by plate counting method; settings: for MBC: Staphylococcus hominis, 24 h; procedure, shortened: as §1
Staphylococcus aureus [18] = test: Bactericidal activity against methicillin-resistant Staphylococcus aureus after 24 hrs by plate counting method; settings: for MBC: Staphylococcus aureus, 24 h
Staphylococcus aureus [19] = test: Antimicrobial activity against methicillin-susceptible Staphylococcus aureus assessed as resistant isolates after 24 hrs by broth microdilution method
Staphylococcus simulans [20] = test: Antimicrobial activity against methicillin-susceptible coagulase-negative Staphylococcus simulans assessed as susceptible isolates after 24 hrs by broth microdilution method
Procedure, shortened: (§3)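 Clinical isolates from blood, body fluids, pus, sputum or genital secretions, identified conventionally or by Vitek, were tested alongside ATCC 29213 and ATCC 12228 controls. CLSI M7-A6 broth microdilution in Mueller-Hinton broth used twofold dilutions from a 10% DMSO solution and 5 × 10^5 CFU/ml inoculum. Drug-free and uninoculated wells served as controls; incubation was aerobic at 37°C for 24 h. MIC was the lowest concentration with no visible growth.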

Mammaliicoccus sciuri [21] = test: Antimicrobial activity against methicillin-susceptible coagulase-negative Staphylococcus sciuri assessed as resistant isolates after 24 hrs by broth microdilution method
Staphylococcus simulans [22] = test: Antimicrobial activity against methicillin-resistant coagulase-negative Staphylococcus simulans after 24 hrs by broth microdilution method; procedure, shortened: as §2
Mammaliicoccus sciuri [23] = test: Antimicrobial activity against methicillin-susceptible coagulase-negative Staphylococcus sciuri after 24 hrs by broth microdilution method; procedure, shortened: as §2
Staphylococcus hominis [24] = test: Antimicrobial activity against methicillin-susceptible coagulase-negative Staphylococcus hominis assessed as resistant isolates after 24 hrs by broth microdilution method
[25] = system: Staphylococcus epidermidis; test: Antimicrobial activity against methicillin-resistant coagulase-negative Staphylococcus epidermidis after 24 hrs by broth microdilution method; procedure, shortened: as §2
Staphylococcus hominis [26] = test: Antimicrobial activity against methicillin-resistant coagulase-negative Staphylococcus hominis assessed as resistant isolates after 24 hrs by broth microdilution method
[27] = system: Staphylococcus epidermidis; test: Antimicrobial activity against methicillin-susceptible coagulase-negative Staphylococcus epidermidis assessed as resistant isolates after 24 hrs by broth microdilution method
[28] = system: Staphylococcus epidermidis; test: Antimicrobial activity against methicillin-resistant coagulase-negative Staphylococcus epidermidis assessed as susceptible isolates after 24 hrs by broth microdilution method
[29] = system: Staphylococcus haemolyticus; test: Antimicrobial activity against methicillin-susceptible coagulase-negative Staphylococcus haemolyticus assessed as resistant isolates after 24 hrs by broth microdilution method
Staphylococcus simulans [30] = test: Antimicrobial activity against methicillin-susceptible coagulase-negative Staphylococcus simulans after 24 hrs by broth microdilution method; procedure, shortened: as §2
Staphylococcus aureus [31] = test: Bactericidal activity against methicillin-susceptible Staphylococcus aureus after 24 hrs by plate counting method; settings: for MBC: Staphylococcus aureus, 24 h; procedure, shortened: as §1
Staphylococcus aureus [32] = test: Antimicrobial activity against methicillin-resistant Staphylococcus aureus assessed as susceptible isolates after 24 hrs by broth microdilution method
Staphylococcus hominis [33] = test: Antimicrobial activity against methicillin-susceptible coagulase-negative Staphylococcus hominis after 24 hrs by broth microdilution method; procedure, shortened: as §2
[34] = system: Staphylococcus epidermidis; test: Bactericidal activity against methicillin-susceptible coagulase-negative Staphylococcus epidermidis after 24 hrs by plate counting method; settings: for MBC: Staphylococcus epidermidis, 24 h; procedure, shortened: as §1
Staphylococcus aureus [35] = test: Antimicrobial activity against methicillin-susceptible Staphylococcus aureus after 24 hrs by broth microdilution method; procedure, shortened: as §2
Mammaliicoccus sciuri [36] = test: Antimicrobial activity against methicillin-resistant coagulase-negative Staphylococcus sciuri assessed as resistant isolates after 24 hrs by broth microdilution method
[37] = system: Staphylococcus epidermidis; test: Antimicrobial activity against methicillin-resistant coagulase-negative Staphylococcus epidermidis assessed as resistant isolates after 24 hrs by broth microdilution method
Staphylococcus simulans [38] = test: Bactericidal activity against methicillin-susceptible coagulase-negative Staphylococcus simulans after 24 hrs by plate counting method; settings: for MBC: Staphylococcus simulans, 24 h; procedure, shortened: as §1
Staphylococcus aureus [39] = test: Antimicrobial activity against methicillin-resistant Staphylococcus aureus after 24 hrs by broth microdilution method; procedure, shortened: as §2
Staphylococcus aureus [40] = test: Antimicrobial activity against methicillin-resistant Staphylococcus aureus assessed as resistant isolates after 24 hrs by broth microdilution method
[41] = system: Staphylococcus haemolyticus; test: Antimicrobial activity against methicillin-resistant coagulase-negative Staphylococcus haemolyticus assessed as resistant isolates after 24 hrs by broth microdilution method
[42] = system: Staphylococcus haemolyticus; test: Antimicrobial activity against methicillin-susceptible coagulase-negative Staphylococcus haemolyticus after 24 hrs by broth microdilution method; procedure, shortened: as §2
Mammaliicoccus sciuri [43] = test: Antimicrobial activity against methicillin-susceptible coagulase-negative Staphylococcus sciuri assessed as susceptible isolates after 24 hrs by broth microdilution method; procedure, shortened: as §3
Staphylococcus hominis [44] = test: Antimicrobial activity against methicillin-resistant coagulase-negative Staphylococcus hominis after 24 hrs by broth microdilution method; procedure, shortened: as §2
[45] = system: Staphylococcus epidermidis; test: Bactericidal activity against methicillin-resistant coagulase-negative Staphylococcus epidermidis after 24 hrs by plate counting method; settings: for MBC: Staphylococcus epidermidis, 24 h

Cc1onc(-c2ccccc2)c1C(=O)N[C@@H]1C(=O)N2[C@@H]1SC(C)(C)[C@@H]2C(=O)O [OXACILLIN]
96%: Activity (Staphylococcus hominis [1]) | Activity [5] | Activity [15] | Activity (Staphylococcus simulans [20]) | Activity (Mammaliicoccus sciuri [43])
16 µg/mL: MBC50 (Staphylococcus aureus [31])
256 µg/mL: MBC90 (Staphylococcus hominis [2]) | MBC90 (Mammaliicoccus sciuri [3]) | MBC90 (Staphylococcus simulans [9]) | MBC90 [13] | MBC50 (Staphylococcus aureus [18]) | MBC (Staphylococcus aureus [18]) | MBC90 [45]
0.125 µg/mL: MIC [10] | MIC50 [10] | MIC (Mammaliicoccus sciuri [23]) | MIC50 (Mammaliicoccus sciuri [23]) | MIC (Staphylococcus simulans [30]) | MIC50 (Staphylococcus simulans [30]) | MIC (Staphylococcus hominis [33]) | MIC50 (Staphylococcus hominis [33]) | MIC (Staphylococcus aureus [35]) | MIC50 (Staphylococcus aureus [35]) | MIC [42] | MIC50 [42]
64 µg/mL: MIC50 (Mammaliicoccus sciuri [6]) | MIC90 (Mammaliicoccus sciuri [6]) | MIC50 [7] | MIC90 [7] | MIC50 (Staphylococcus simulans [22]) | MIC90 (Staphylococcus simulans [22]) | MIC50 [25] | MIC90 [25] | MBC90 (Staphylococcus aureus [31]) | MIC50 (Staphylococcus aureus [39]) | MIC90 (Staphylococcus aureus [39]) | MIC50 (Staphylococcus hominis [44]) | MIC90 (Staphylococcus hominis [44])
74%: Activity (Staphylococcus simulans [12]) | Activity (Staphylococcus hominis [26]) | Activity (Mammaliicoccus sciuri [36]) | Activity [37] | Activity [41]
100%: Activity (Staphylococcus aureus [40])
512 µg/mL: MBC90 (Staphylococcus aureus [18])
1 µg/mL: MBC (Staphylococcus hominis [2]) | MBC (Mammaliicoccus sciuri [3]) | MBC (Staphylococcus simulans [9]) | MBC [13] | MBC (Staphylococcus aureus [31]) | MIC90 (Staphylococcus aureus [35]) | MBC [45]
8 µg/mL: MBC90 [4] | MBC90 (Mammaliicoccus sciuri [11]) | MBC90 (Staphylococcus hominis [17]) | MBC90 [34] | MBC90 (Staphylococcus simulans [38])
4%: Activity (Mammaliicoccus sciuri [21]) | Activity (Staphylococcus hominis [24]) | Activity [27] | Activity [29]
26%: Activity (Staphylococcus hominis [8]) | Activity [14] | Activity [28]
0.5 µg/mL: MIC90 [10] | MIC90 (Mammaliicoccus sciuri [23]) | MIC90 (Staphylococcus simulans [30]) | MIC90 (Staphylococcus hominis [33]) | MIC90 [42]
0%: Activity (Staphylococcus aureus [32])
89%: Activity (Staphylococcus aureus [16])
0.25 µg/mL: MBC [4] | MBC (Mammaliicoccus sciuri [11]) | MBC (Staphylococcus hominis [17]) | MBC [34] | MBC (Staphylococcus simulans [38])
11%: Activity (Staphylococcus aureus [19])
2 µg/mL: MBC50 [4] | MBC50 (Mammaliicoccus sciuri [11]) | MBC50 (Staphylococcus hominis [17]) | MBC50 [34] | MBC50 (Staphylococcus simulans [38])

CC(=O)NC[C@H]1CN(c2ccc(N3CCOCC3)c(F)c2)C(=O)O1 [LINEZOLID]
16 µg/mL: MBC90 (Staphylococcus aureus [18])
0.5 µg/mL: MBC (Staphylococcus hominis [2]) | MBC (Mammaliicoccus sciuri [3]) | MBC (Staphylococcus simulans [9]) | MBC [13] | MBC [45]
0.25 µg/mL: MBC [4] | MIC50 (Mammaliicoccus sciuri [6]) | MIC50 [7] | MIC50 [10] | MBC (Mammaliicoccus sciuri [11]) | MBC (Staphylococcus hominis [17]) | MIC50 (Staphylococcus simulans [22]) | MIC50 (Mammaliicoccus sciuri [23]) | MIC50 [25] | MIC50 (Staphylococcus simulans [30]) | MIC50 (Staphylococcus hominis [33]) | MBC [34] | MBC (Staphylococcus simulans [38]) | MIC50 [42] | MIC50 (Staphylococcus hominis [44])
4 µg/mL: MBC90 [4] | MIC90 [10] | MBC90 (Mammaliicoccus sciuri [11]) | MBC90 (Staphylococcus hominis [17]) | MIC90 (Mammaliicoccus sciuri [23]) | MIC90 (Staphylococcus simulans [30]) | MIC90 (Staphylococcus hominis [33]) | MBC90 [34] | MIC90 (Staphylococcus aureus [35]) | MBC90 (Staphylococcus simulans [38]) | MIC90 [42]
8 µg/mL: MBC (Staphylococcus aureus [18]) | MBC50 (Staphylococcus aureus [31])
2 µg/mL: MBC50 [4] | MIC90 (Mammaliicoccus sciuri [6]) | MIC90 [7] | MBC50 (Mammaliicoccus sciuri [11]) | MBC50 (Staphylococcus hominis [17]) | MIC90 (Staphylococcus simulans [22]) | MIC90 [25] | MBC (Staphylococcus aureus [31]) | MBC50 [34] | MBC50 (Staphylococcus simulans [38]) | MIC90 (Staphylococcus aureus [39]) | MIC90 (Staphylococcus hominis [44])
32 µg/mL: MBC90 (Staphylococcus aureus [31])
1 µg/mL: MIC50 (Staphylococcus aureus [35]) | MIC50 (Staphylococcus aureus [39])
100%: Activity (Staphylococcus hominis [8]) | Activity [14] | Activity [28] | Activity (Staphylococcus aureus [32])
96%: Activity (Staphylococcus hominis [1]) | Activity [5] | Activity [15] | Activity (Staphylococcus aureus [16]) | Activity (Staphylococcus simulans [20]) | Activity (Mammaliicoccus sciuri [43])
